# Screening data deposited in PubChem BioAssay by Broad Institute.
# Shown are actives, neighbours in structure and some others; about 0.92% of the full set was active somewhere.
# RAD54 branch – RAD54 (human) branch migration inhibition | RAD54 Holliday junction branch migration, FAM/BHQ fluorescence | inhibition, % at 10.4 µM | hit rate 0.14% among 360,000;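 active means mean normalized replicate activity at least 40 and at least half of replicates scoring 40 or more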;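 further: inhibitors cause a drop in the FAM fluorescence signal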
# FN deposit inh – fibronectin deposition inhibition; AH1F fibroblasts, Alexa488-fibronectin deposition fluorescence, overnight; inhibition, % at 12.6 µM; hit rate 0.086% among 350,000; AID 743247;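 active means mean inhibition across replicates of 30% or more, regardless of how many single replicates reach that level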
#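 Material: AH1F fibroblasts assembling fluorescent fibronectin matrix; amount: 10000 AH1F cells/well; medium: DMEM, 2% serum; reagent: Alexa488-fibronectin, 24 nM final in well; dosing: single compound dose, delivered by pin transfer; incubation: 1 h adhesion, overnight exposure; detection: fluorescence after three HBSS washes, excitation 485 nm, emission 525 nm; measure: fibronectin deposition inhibition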
# RAD52 inh – inhibitors of human RAD52 DNA annealing | recombinant RAD52 DNA annealing, FRET fluorescence | hit rate 0.46% among 360,000 | P43351 | inhibition, % at 18.7 µM | AID 651710;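 active means every replicate showing at least 50% inhibition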
# Target sequence (P43351 whole entry, looked up): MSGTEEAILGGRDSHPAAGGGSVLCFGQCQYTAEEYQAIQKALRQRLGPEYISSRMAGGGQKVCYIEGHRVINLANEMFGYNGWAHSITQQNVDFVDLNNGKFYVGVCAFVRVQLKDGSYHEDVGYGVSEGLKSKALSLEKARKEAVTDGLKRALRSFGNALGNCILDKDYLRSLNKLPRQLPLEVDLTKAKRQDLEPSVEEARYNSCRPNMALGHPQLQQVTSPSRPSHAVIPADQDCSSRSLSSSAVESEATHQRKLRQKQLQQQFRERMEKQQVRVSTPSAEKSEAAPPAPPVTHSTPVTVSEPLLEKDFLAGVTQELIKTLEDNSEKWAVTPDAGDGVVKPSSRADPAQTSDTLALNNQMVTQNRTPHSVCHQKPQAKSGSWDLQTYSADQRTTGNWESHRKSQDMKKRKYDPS
# AF4-AF9 inh – blocks AF4 peptide binding to human AF9 | P42568 | AlphaScreen, biotin-AF4 peptide binding to FLAG-AF9 | inhibition, % at 10 µM | hit rate 0.47% among 350,000 | AID 651704;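 active means every replicate reaching a set inhibition limit, whatever the replicate mean, cut at about 25% in these data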
# N-glyco inh – blocks N-linked glycosylation in D54 reporter cells | D54 ERlucT glycosylation luciferase reporter, 24 h; percent of 100 nM tunicamycin response | reporter increase, % at 12.5 µM | hit rate 0.23% among 360,000 | AID 588692;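 active means mean luciferase reporter signal, scaled so untreated is 0 and the glycosylation-blocking control 100, at or above a set limit in every replicate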;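 further: luciferase carries N-glycosylation sites so blocking glycosylation raises the light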
# Hits are given with their value; n = inactive; x = no result shown; ! = a repeat was not active.
SMILES,RAD54 branch,FN deposit inh,RAD52 inh,AF4-AF9 inh,N-glyco inh
COc1ccc(-c2ccc(C3[C@@H]4CN(S(=O)(=O)c5ccccc5C)C[C@H]3N4)cc2)cc1 (some centres undefined),x,n,x,x,x
O=C(Nc1cccc(Cl)c1)N[C@H]1CC[C@@H](CCNC(=O)C2CCCCC2)O[C@@H]1CO,n,n,n,n,x
Cc1cccc(NC(=S)N/N=C2\CC(C)(C)Oc3ccc(O)cc32)c1,x,39,n,n,n
COc1ccc(CN(C)C[C@@H]2Oc3c(NC(=O)CCCCCC(=O)Nc4ccccc4N)cccc3C(=O)N([C@@H](C)CO)C[C@H]2C)cc1,x,x,n,n,x
CC1=NN(c2ccccc2)C(=O)/C1=C\C=C1/N(C)c2ccccc2C1(C)C,x,n,n,36,n
C=CC(=O)N1C/C(=C/c2ccccc2)C(=O)/C(=C\c2ccccc2)C1,x,40,n,n,n
CCN(CC)CCCNC(=O)c1cc2c(=O)n(CC)c3ccccc3c2s1,n,n,n,n,n
CN(C)CCn1c(=O)n(Cc2ccccc2)c(=O)c2c3c(sc21)CCCCC3,n,n,n,26,n
C[C@@H]1CN([C@@H](C)CO)C(=O)c2cc(NC(=O)Nc3ccc(C(F)(F)F)cc3)ccc2O[C@H]1CN(C)C(=O)Nc1cccc2ccccc12,n,x,x,x,x
C[C@@H]1CCCCO[C@@H](CN(C)Cc2ccc(C(=O)O)cc2)[C@H](C)CN([C@@H](C)CO)C(=O)c2cc(NC(=O)c3ccncc3)ccc2O1,n,x,104,n,x
C[C@H]1CCCCO[C@H](CN(C)S(=O)(=O)c2ccc(Cl)cc2)[C@@H](C)CN([C@@H](C)CO)C(=O)c2cc(NC(=O)CCCN(C)C)ccc2O1,x,x,n,n,x
Oc1ccc(/C=C/c2ccc3cccc(O)c3n2)cc1Br,n,n,n,26,n
Cc1noc(C)c1S(=O)(=O)Nc1ccc2c(c1)C(=O)N([C@H](C)CO)C[C@@H](C)[C@@H](CN(C)CC1CC1)O2,n,n,n,n,x
COc1cccc(-c2ccc([C@@H]3[C@H]4CN(CC5CCOCC5)CCCCN4[C@H]3CO)cc2)c1,n,x,n,n,x
O=C(/C=C/c1ccc(Br)cc1)c1ccc(NC2=NCCCS2)cc1,x,n,51,n,n
C[C@H](CO)N1C[C@H](C)[C@H](CN(C)C(=O)CN(C)C)Oc2cc(C#Cc3ccccc3)ccc2S1(=O)=O,n,n,60,n,x
CCCNC(=O)C[C@@H]1CC[C@H]2[C@H](COc3ccc(NC(=O)c4ccc(C(F)(F)F)cc4)cc3C(=O)N2C)O1,n,n,n,n,x
NC(=O)CC(NC(=O)Cc1ccc(Cl)cc1)c1ccc(NC2CCCC2)c([N+](=O)[O-])c1 (centres undefined),n,n,n,n,49
CCOc1ccccc1NC(=O)c1c(NC(=O)CCC(=O)O)sc2c1CCCCC2,x,33,n,n,n
C[C@H](CO)N1C[C@H](C)[C@@H](CN(C)Cc2ccccc2)Oc2ccc(NC(=O)CCCCCC(=O)Nc3ccccc3N)cc2C1=O,n,n,n,x,29
O=C(N/N=C/c1cccs1)c1cccc(S(=O)(=O)Nc2ccc(Cl)cc2)c1,x,n,n,n,n
Oc1ccc(Nc2nc(-c3ccccc3)nc3ccccc23)cc1,n,x,n,x,n
C#CC[N+](C)(C)CCCCCCCCCC,n,n,n,n,40
O=C1CCN(Cc2ccccc2)CCN1[C@H](CO)Cc1ccccc1,n,n,x,x,n
Cc1[nH]c(=O)[nH]c1C(=O)CCCCC(=O)O,n,n,n,73,n
SMILES,RAD54 branch,FN deposit inh,RAD52 inh,AF4-AF9 inh,N-glyco inh
COc1ccc(S(=O)(=O)N2CCC3(CC2)CN(C(=O)CN(C)C)[C@H](CO)c2c3c3ccc(OC)cc3n2C)cc1,x,x,57,33,x
COc1ccc2c3c(n(C)c2c1)[C@@H](CO)N(Cc1ccccc1OC)CC31CN(C(=O)C2CC2)C1,x,x,x,n,x
C[C@H]1CN([C@@H](C)CO)C(=O)c2cc(NC(=O)CCCN(C)C)ccc2O[C@@H]1CN(C)Cc1ccccc1,n,x,n,n,x
CCN1CCCC1CNC(=O)c1cc2c(-c3ccc(Cl)cc3)nn(C)c2s1 (centres undefined),51,x,x,x,n
CN1[C@@H]2c3ccc(-c4ccccc4F)c(=O)n3C[C@H]1[C@H](CO)[C@H]2C(=O)NCc1ccccn1,n,x,n,n,x
COc1cccc(S(=O)(=O)Nc2ccc(C(=O)N3CCCCCC3)cc2)c1,n,n,n,n,n
Cc1ccc(NC(=O)c2ccccc2[N+](=O)[O-])nc1,n,n,n,n,n
CCOc1ccc(-c2nc(C#N)c(N3CCN(Cc4ccccc4)CC3)o2)cc1,n,n,n,52.9,n
CC(C)(C)c1ccc(C(=O)NCCC(=O)NC2=NCCS2)cc1,n,n,n,29,n
Cc1noc(C)c1NC(=O)N(C)C[C@H]1Oc2cc(C#CCC3CCCC3)ccc2S(=O)(=O)N([C@H](C)CO)C[C@H]1C,n,n,n,37,x
CN1CCN(CCCNC(=O)C2CCN(c3nnc(-n4cccc4)s3)CC2)CC1,n,x,x,x,n
CCN(CC)CCCCN1c2ccccc2Sc2ccccc21,n,n,n,25,n
COc1cccc(-c2cnc3c(NC=O)cc(-c4ccc(N5CCN(C)CC5)cc4)cn23)c1,n,n,n,35,n
O=C(N1CCCCC1)C1(S(=O)(=O)c2ccccc2)CC=CC1,n,n,n,44,n
COc1cccc(-c2ccc(C3[C@@H]4CN(S(=O)(=O)c5ccccc5C)C[C@H]3N4)cc2)c1 (some centres undefined),x,n,73!,n,x
CN(C)CC#Cc1ccc([C@@H]2[C@H](CO)N3CCCCN(CC4CC4)C[C@@H]23)cc1,n,n,58,27,x
CCOc1ccccc1/C=N/N1CCN(Cc2ccccc2)CC1,n,n,n,27.5,n
COc1ccc(/C=N\NC(=O)c2ccc(-c3ccccc3)cc2)c(OC)c1OC,n,n,n,n,n
O=C(NCc1ccccc1)c1nc(S(=O)(=O)Cc2ccccc2)ncc1Cl,n,n,n,n,n
O=C(C[C@H]1CC[C@H]2[C@@H](COC[C@H](O)CN2C(=O)Nc2cccc(F)c2)O1)NCCCN1CCOCC1,n,n,n,n,x
O=C(C1CCCC1)N1CC[C@@H]2[C@H](CO)Nc3ccc(C4=CCCCC4)cc3[C@@H]21,x,n,n,34,x
CCCN(C)C[C@@H]1OCCCC[C@@H](C)Oc2ccc(NC(=O)CCCCCC(=O)Nc3ccccc3N)cc2C(=O)N([C@H](C)CO)C[C@@H]1C,x,x,n,n,x
NC(=O)CC(NC(=O)Cc1cccc2ccccc12)c1ccc(NC2CCC2)c([N+](=O)[O-])c1 (centres undefined),n,n,n,n,n
CCC(=O)N1CCC2(CC1)CN(Cc1cccc(Cl)c1)[C@H](CO)c1c2c2ccc(OC)cc2n1C,x,x,n,n,x
C[C@H](CO)N1C[C@H](C)[C@@H](CN(C)Cc2ccc(C(=O)O)cc2)OCCCC[C@H](C)Oc2ccc(NC(=O)c3ccncc3)cc2C1=O,n,x,96,n,x
COc1ccc2c3c([nH]c2c1)[C@@H](CO)N(Cc1cccc(Cl)c1)CC31CN(C)C1,x,x,n,n,x
O=C1NN(c2ccccc2)C(=O)/C1=C/c1ccc(Sc2ccc(Cl)cc2)o1,x,n,n,n,35
CC(C)C[C@H]1CNC(=O)C(=O)N1C[C@@H]1CCCN1C[C@H](CC(C)C)N1C[C@H](Cc2ccccc2)N(CCc2ccccc2)C(=O)C1=O,x,n,n,n,x
